Test results taken from ChEMBL document CHEMBL4229488, “Secondary carbamate linker can facilitate the sustained release of dopamine from brain-targeted prodrug” (Bioorg Med Chem Lett, 2018).

Tests used:
[1] = target: T1, Large neutral amino acids transporter small subunit 1 (Homo sapiens, UniProt Q01650); assay: Drug uptake in human MCF7 cells assessed as LAT1-mediated drug transportation rate at 25 to 50 uM after 10 mins by LC-MS analysis; type: ADME, cell-based; conditions: mcf7, 10 min
[2] = Stability in 75% rat plasma assessed as parent compound remaining after 6 hrs by HPLC analysis; type: ADME, cell-free; conditions: read-out: Stability
How it was run: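 Incubated at 37 °C in 75% rat plasma, alongside isotonic Tris-HCl buffer (pH 7.4) and 10% rat liver homogenate. The read-out was the percentage of intact parent compound after 6 h, taken as conversion to dopamine.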

[3] = Stability in 10% rat liver homogenates assessed as parent compound remaining after 6 hrs by HPLC analysis; type: ADME, tissue-based; conditions: for remaining at 6 h: 10% rat liver homogenate, read-out: Stability
How it was run: (§1)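 Conversion of the compound was followed at 37 °C in 10% rat liver homogenate. The intact parent was tracked over time up to 6 h, and half-life or the percentage remaining at 6 h was taken from this.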

[4] = Stability in pH 7.4 isotonic tris buffer assessed as parent compound remaining after 6 hrs by HPLC analysis; type: physicochemical; conditions: read-out: Stability
How it was run: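 Chemical hydrolysis was run at 37 °C in isotonic Tris-HCl buffer at pH 7.4. The percentage of intact parent was measured after 6 h.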

[5] = target: T1, Large neutral amino acids transporter small subunit 1; assay: Inhibition of LAT1-mediated [14C]-L-leucine uptake in human MCF7 cells after 5 mins by liquid scintillation counting method; type: cell-based
[6] = Half-life in human in presence of AADC inhibitor carbidopa; type: ADME, organism-based; conditions: in vivo
[7] = target: T1, Large neutral amino acids transporter small subunit 1; assay: Drug uptake in human MCF7 cells assessed as LAT1-mediated drug transportation rate at 3.125 to 100 uM after 10 mins by LC-MS analysis; type: ADME, cell-based; conditions: mcf7, 10 min
[8] = Half life in 10% rat liver homogenate by HPLC method; type: ADME, tissue-based; how it was run: as §1
[9] = Half-life in human in presence of COMT inhibitor entacapone; type: ADME, organism-based; conditions: in vivo

T1 sequence (Q01650 whole entry): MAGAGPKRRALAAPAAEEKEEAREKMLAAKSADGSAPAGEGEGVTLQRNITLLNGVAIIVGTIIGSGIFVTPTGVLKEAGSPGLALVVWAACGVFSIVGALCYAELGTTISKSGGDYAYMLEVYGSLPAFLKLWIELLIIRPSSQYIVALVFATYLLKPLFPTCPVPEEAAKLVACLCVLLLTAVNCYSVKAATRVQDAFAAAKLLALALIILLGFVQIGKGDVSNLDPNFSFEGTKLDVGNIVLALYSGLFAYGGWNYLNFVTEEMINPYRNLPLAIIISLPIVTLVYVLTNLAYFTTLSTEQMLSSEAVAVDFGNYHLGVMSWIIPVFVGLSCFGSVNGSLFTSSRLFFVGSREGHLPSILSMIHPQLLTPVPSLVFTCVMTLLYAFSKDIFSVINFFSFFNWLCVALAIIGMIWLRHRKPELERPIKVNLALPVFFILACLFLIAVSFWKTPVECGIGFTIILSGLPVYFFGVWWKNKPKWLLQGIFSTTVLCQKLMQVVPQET

For `Cl.NC(Cc1cccc(C(=O)NCCc2ccc(O)c(O)c2)c1)C(=O)O` (stereo not given), the Vmax [1] was less than 3 pmol/mg/min, the remaining at 6 h [2] was 57.4 to 62.7% and the remaining at 6 h [3] was 47.7 to 51.9%. The remaining at 6 h [4] was 83.2 to 83.7%, the IC50 [5] was 32.4 µM and the inhibition [5] was “Dose-dependent effect”.
For `Cl.N[C@@H](Cc1ccc(OC(=O)NCCc2ccc(O)c(O)c2)cc1)C(=O)O`, the Vmax [1] was less than 3 pmol/mg/min, the remaining at 6 h [2] was 40.5 to 60.5% and the remaining at 6 h [3] was 63.2 to 66.5%. For the same compound, the remaining at 6 h [4] was 78.1 to 93.1%, the IC50 [5] was 27.7 µM and the inhibition [5] was “Dose-dependent effect”.
For `N[C@@H](Cc1ccc(O)c(O)c1)C(=O)O` [LEVODOPA], the half-life [6] was 60 min, the Vmax [7] was 2.6 nmol/mg/min and the half-life [8] was 15.5 min. For the same compound, the Stability ([3]; tissue homogenate, 6 h) was “Unstable”, the remaining at 6 h [4] was 99.8 to 103% and the IC50 [5] was 100 µM. The inhibition [5] was “Dose-dependent effect” and the half-life [9] was 30 to 90 min.
